How the values were obtained:
[1] = Cytotoxicity against human NCI-H460 cells assessed as decrease in cell viability after 72 hrs by MTT assay; type: functional, cell-based; conditions: NCI-H460, 72 h
Outline: (§1)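 Human NSCLC lines (ATCC) seeded at 2 × 10^3 cells/well, adhered overnight, then exposed 72 h to at least five concentrations of analogue in RPMI with ≤0.2% DMSO. MTT 0.5 mg/mL added for 4 h, formazan dissolved in DMSO, absorbance read at 570 nm. Viability relative to untreated cells. IC50 per experiment averaged over three independent triplicate runs on different days (mean ± SD). Cisplatin positive control.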

[2] = Cytotoxicity against human NCI-H292 cells assessed as decrease in cell viability after 72 hrs by MTT assay; type: functional, cell-based; conditions: NCI-H292, 72 h; outline: as §1

| SMILES | IC50 [1] [µM] | IC50 [2] [µM] |
| --- | --- | --- |
| COC1=C(C)C(=O)C2=C(C1=O)[C@H]1[C@@H]3CC4=C(C(=O)C(OC)=C(C)C4=O)[C@H](COC(=O)/C=C/c4ccc([N+](=O)[O-])cc4)N3[C@@H](C#N)[C@H](C2)N1C | 0.014 | 0.022 |
| COC1=C(C)C(=O)C2=C(C1=O)[C@H]1[C@@H]3CC4=C(C(=O)C(OC)=C(C)C4=O)[C@H](COC(=O)c4cccc(C(F)(F)F)c4)N3[C@@H](C#N)[C@H](C2)N1C | 0.03 | 0.049 |
| COC1=C(C)C(=O)C2=C(C1=O)[C@H]1[C@@H]3CC4=C(C(=O)C(OC)=C(C)C4=O)[C@H](COC(=O)/C=C/c4ccncc4)N3[C@@H](C#N)[C@H](C2)N1C | 0.02 | 0.02 |
| COC1=C(C)C(=O)C2=C(C1=O)[C@H]1[C@@H]3CC4=C(C(=O)C(OC)=C(C)C4=O)[C@H](COC(=O)/C=C/c4ccccc4Cl)N3[C@@H](C#N)[C@H](C2)N1C | 0.009 | 0.025 |
| COC1=C(C)C(=O)C2=C(C1=O)[C@H]1[C@@H]3CC4=C(C(=O)C(OC)=C(C)C4=O)[C@H](COC(=O)/C=C/c4c(F)c(F)c(F)c(F)c4F)N3[C@@H](C#N)[C@H](C2)N1C | 0.069 | 0.021 |
| COC1=C(C)C(=O)C2=C(C1=O)[C@H]1[C@@H]3CC4=C(C(=O)C(OC)=C(C)C4=O)[C@H](COC(=O)c4ccc(F)cc4)N3[C@@H](C#N)[C@H](C2)N1C | 0.022 | 0.056 |
| COC1=C(C)C(=O)C2=C(C1=O)[C@H]1[C@@H]3CC4=C(C(=O)C(OC)=C(C)C4=O)[C@H](COC(=O)c4ccccc4C(F)(F)F)N3[C@@H](C#N)[C@H](C2)N1C | 0.022 | 0.051 |
| COC1=C(C)C(=O)C2=C(C1=O)[C@H]1[C@@H]3CC4=C(C(=O)C(OC)=C(C)C4=O)[C@H](COC(=O)/C=C/c4ccc(F)cc4)N3[C@@H](C#N)[C@H](C2)N1C | 0.012 | 0.044 |
| COC1=C(C)C(=O)C2=C(C1=O)[C@H]1[C@@H]3CC4=C(C(=O)C(OC)=C(C)C4=O)[C@H](COC(=O)c4cccnc4)N3[C@@H](C#N)[C@H](C2)N1C | 0.006 | 0.0064 |
| COC1=C(C)C(=O)C2=C(C1=O)[C@H]1[C@@H]3CC4=C(C(=O)C(OC)=C(C)C4=O)[C@H](COC(=O)/C=C/c4cccc(F)c4)N3[C@@H](C#N)[C@H](C2)N1C | 0.0098 | 0.011 |
| COC1=C(C)C(=O)C2=C(C1=O)[C@H]1[C@@H]3CC4=C(C(=O)C(OC)=C(C)C4=O)[C@H](COC(=O)c4cccc(F)c4)N3[C@@H](C#N)[C@H](C2)N1C | 0.011 | 0.018 |
| COC1=C(C)C(=O)C2=C(C1=O)[C@H]1[C@@H]3CC4=C(C(=O)C(OC)=C(C)C4=O)[C@H](COC(=O)c4ccccn4)N3[C@@H](C#N)[C@H](C2)N1C | 0.0022 | 0.0037 |
| COC1=C(C)C(=O)C2=C(C1=O)[C@H]1[C@@H]3CC4=C(C(=O)C(OC)=C(C)C4=O)[C@H](COC(=O)/C=C/c4ccccc4)N3[C@@H](C#N)[C@H](C2)N1C | 0.018 | 0.019 |
| COC1=C(C)C(=O)C2=C(C1=O)[C@H]1[C@@H]3CC4=C(C(=O)C(OC)=C(C)C4=O)[C@H](COC(=O)CC(F)(F)F)N3[C@@H](C#N)[C@H](C2)N1C | 0.32 | 0.57 |
| COC1=C(C)C(=O)C2=C(C1=O)[C@H]1[C@@H]3CC4=C(C(=O)C(OC)=C(C)C4=O)[C@H](COC(=O)c4ccncc4)N3[C@@H](C#N)[C@H](C2)N1C | 0.0016 | 0.0011 |
| COC1=C(C)C(=O)C2=C(C1=O)[C@H]1[C@@H]3CC4=C(C(=O)C(OC)=C(C)C4=O)[C@H](COC(=O)c4ccc(C(F)(F)F)cc4)N3[C@@H](C#N)[C@H](C2)N1C | 0.024 | 0.06 |
| COC1=C(C)C(=O)C2=C(C1=O)[C@H]1[C@@H]3CC4=C(C(=O)C(OC)=C(C)C4=O)[C@H](COC(=O)c4ccccc4F)N3[C@@H](C#N)[C@H](C2)N1C | 0.01 | 0.03 |
| COC1=C(C)C(=O)C2=C(C1=O)[C@H]1[C@@H]3CC4=C(C(=O)C(OC)=C(C)C4=O)[C@H](CO)N3[C@@H](C#N)[C@H](C2)N1C | 0.16 | 0.22 |
| COC1=C(C)C(=O)C2=C(C1=O)[C@H]1[C@@H]3CC4=C(C(=O)C(OC)=C(C)C4=O)[C@H](COC(=O)/C=C/c4cccnc4)N3[C@@H](C#N)[C@H](C2)N1C | 0.0028 | 0.0049 |
| C/C=C(/C)C(=O)OC[C@H]1C2=C(C[C@H]3[C@H]4C5=C(C[C@@H]([C@H](C#N)N13)N4C)C(=O)C(C)=C(OC)C5=O)C(=O)C(C)=C(OC)C2=O [RENIERAMYCIN M] | 0.0083 | 0.023 |
